Article PMC4201344 (ACS Chemical Biology, 2014)
Changes are numbered by the printed parent chain. Entries after “also recorded” stand apart in the source; their conditions may differ.

What was measured:
[1] = molecular target: GluClβ homomeric receptor, wild type (Caenorhabditis elegans, UniProt Q17328); experiment: two-electrode voltage clamp, Xenopus laevis oocytes; format: cell-based, C. elegans; conditions: glutamate
[2] = test system: GluClβ homomeric receptor, wild type; experiment: as above; format: cell-based, C. elegans; conditions: high expressing mutants of GluClβ
GluClβ AG-2′,-1′PA = GluClβ AG-2′,-1′PA (Caenorhabditis elegans, UniProt Q17328, A275P/G276A); experiment: as above; format: cell-based, C. elegans; conditions: glutamate
GluClβ AG-2′,-1′PA, sequence (Q17328 23-434 A275P/G276A): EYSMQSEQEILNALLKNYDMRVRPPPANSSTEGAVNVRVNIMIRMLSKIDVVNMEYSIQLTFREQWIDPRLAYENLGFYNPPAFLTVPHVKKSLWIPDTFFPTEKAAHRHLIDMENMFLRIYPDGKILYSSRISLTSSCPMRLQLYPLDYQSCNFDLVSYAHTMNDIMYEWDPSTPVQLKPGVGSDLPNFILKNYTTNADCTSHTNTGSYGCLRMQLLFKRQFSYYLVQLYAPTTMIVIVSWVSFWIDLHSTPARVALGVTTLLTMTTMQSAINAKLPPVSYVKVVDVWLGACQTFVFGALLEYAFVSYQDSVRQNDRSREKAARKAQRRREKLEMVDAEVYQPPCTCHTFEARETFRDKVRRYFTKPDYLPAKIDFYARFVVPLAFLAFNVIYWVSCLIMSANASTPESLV

GluClβ A2′T = GluClβ A2′T (Caenorhabditis elegans, UniProt Q17328, A279T); experiment: two-electrode voltage clamp, Xenopus laevis oocytes; format: cell-based, C. elegans; conditions: glutamate
GluClβ A2′T, sequence (Q17328 23-434 A279T): as the sequence (Q17328 23-434 A275P/G276A) above, with P253A, A254G, A257T counted along it
Summary of the method: (§1)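 C. elegans GluClβ (mammalian codon-optimised) in pGEMhe, mutated by QuikChange; T7 mRNA. […] Voltage clamp at −60 mV in Ca-free ND96, pH 7.5. […] Peak currents taken from baseline, normalised, averaged per concentration, and fit to Hill equation (EC50, nH).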

GluClβ L9′A = GluClβ L9′A (Caenorhabditis elegans, UniProt Q17328, L286A); experiment: as above; format: cell-based, C. elegans; conditions: glutamate
GluClβ L9′A, sequence (Q17328 23-434 L286A): as the sequence (Q17328 23-434 A275P/G276A) above, with P253A, A254G, L264A counted along it
Summary of the method: as §1

GluClβ T10′A = molecular target: T1, GluClβ T10′A (Caenorhabditis elegans, UniProt Q17328, T287A); experiment: two-electrode voltage clamp, Xenopus laevis oocytes; format: cell-based, C. elegans
T1 sequence (Q17328 23-434 T287A): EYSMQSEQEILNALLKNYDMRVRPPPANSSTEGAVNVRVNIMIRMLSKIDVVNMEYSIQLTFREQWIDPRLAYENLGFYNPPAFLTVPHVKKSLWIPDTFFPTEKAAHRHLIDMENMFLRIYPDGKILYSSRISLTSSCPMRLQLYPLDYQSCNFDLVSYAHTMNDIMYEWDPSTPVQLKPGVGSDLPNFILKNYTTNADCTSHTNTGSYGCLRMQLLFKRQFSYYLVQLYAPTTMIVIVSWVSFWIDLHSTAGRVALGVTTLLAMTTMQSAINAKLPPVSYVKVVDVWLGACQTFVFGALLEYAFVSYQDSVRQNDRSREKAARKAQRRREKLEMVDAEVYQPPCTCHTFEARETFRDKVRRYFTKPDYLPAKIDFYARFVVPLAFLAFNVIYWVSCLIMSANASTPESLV

[3] = molecular target: T2, GluClβ with α signal peptide, T6′S, F96TAG Phe (Caenorhabditis elegans, UniProt Q17328, T283S); experiment: two-electrode voltage clamp, Xenopus laevis oocytes, nonsense suppression; format: cell-based, C. elegans; conditions: glutamate
T2 sequence (Q17328 23-434 T283S): T1 sequence (Q17328 23-434 T287A) with T261S, A265T
Summary of the method: (§2)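 Site-specific TAG codon, read by 74mer THG73 tRNA ligated to dCA-acylated amino acid; NVOC removed by 5 min xenon-lamp irradiation just before injection. Oocytes coinjected with 37.5 ng mRNA plus ~1 μg/μL tRNA at 48 and 24 h pre-recording; unacylated 76mer tRNA served as read-through control.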

[4] = molecular target: T3, GluClβ with α signal peptide, T6′S, Y156TAG Phe (Caenorhabditis elegans, UniProt Q17328, T283S/Y182F); experiment: as above; format: cell-based, C. elegans; conditions: glutamate
T3 sequence (Q17328 23-434 Y182F/T283S): T1 sequence (Q17328 23-434 T287A) with Y160F, T261S, A265T
Summary of the method: as §2

[5] = test system: GluClβ with α signal peptide, T6′S, Y156TAG F2–Phe; experiment: two-electrode voltage clamp, Xenopus laevis oocytes, nonsense suppression; format: cell-based, C. elegans; conditions: glutamate
[6] = test system: GluClβ T6′S, Y206TAG F1–Phe; experiment: as above; format: cell-based, C. elegans; conditions: glutamate
[7] = test system: GluClβ T6′S, Y206TAG OMe–Phe; experiment: as above; format: cell-based, C. elegans; conditions: glutamate
GluClβ T6′S, R59E = GluClβ T6′S, R59E (Caenorhabditis elegans, UniProt Q17328, R85E/T283S); experiment: two-electrode voltage clamp, Xenopus laevis oocytes; format: cell-based, C. elegans; conditions: glutamate
GluClβ T6′S, R59E, sequence (Q17328 23-434 R85E/T283S): as the sequence (Q17328 23-434 A275P/G276A) above, with R63E, P253A, A254G, T261S counted along it
Summary of the method: as §1

GluClβ T6′S, Q174A = GluClβ T6′S, Q174A (Caenorhabditis elegans, UniProt Q17328, Q200A/T283S); experiment: two-electrode voltage clamp, Xenopus laevis oocytes; format: cell-based, C. elegans; conditions: glutamate
GluClβ T6′S, Q174A, sequence (Q17328 23-434 Q200A/T283S): as the sequence (Q17328 23-434 A275P/G276A) above, with Q178A, P253A, A254G, T261S counted along it

GluClβ T6′S, Y156F = GluClβ T6′S, Y156F (Caenorhabditis elegans, UniProt Q17328, T283S/Y182F); experiment: as above; format: cell-based, C. elegans; conditions: glutamate
GluClβ T6′S, Y156F, sequence (Q17328 23-434 Y182F/T283S): as the sequence (Q17328 23-434 A275P/G276A) above, with Y160F, P253A, A254G, T261S counted along it

GluClα receptor = GluClα receptor (Caenorhabditis elegans, UniProt G5EBR3); conditions: in the absence of ivermectin, Xenopus laevis oocytes; cited from earlier work
GluClα receptor, sequence (G5EBR3 21-461): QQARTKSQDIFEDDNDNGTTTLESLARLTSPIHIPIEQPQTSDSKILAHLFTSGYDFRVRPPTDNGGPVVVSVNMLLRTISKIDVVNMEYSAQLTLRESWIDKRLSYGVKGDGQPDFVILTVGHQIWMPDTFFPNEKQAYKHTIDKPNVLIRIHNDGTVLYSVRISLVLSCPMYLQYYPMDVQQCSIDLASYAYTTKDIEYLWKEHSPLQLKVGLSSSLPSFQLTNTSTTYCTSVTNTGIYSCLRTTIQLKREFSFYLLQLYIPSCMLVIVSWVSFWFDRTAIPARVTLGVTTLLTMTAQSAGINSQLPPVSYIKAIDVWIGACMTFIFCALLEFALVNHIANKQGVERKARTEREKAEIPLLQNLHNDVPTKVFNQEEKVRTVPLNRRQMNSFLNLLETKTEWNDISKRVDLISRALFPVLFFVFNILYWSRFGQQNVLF

GluClβ homomeric receptor, wild type (Caenorhabditis elegans, UniProt Q17328), sequence (Q17328 23-434): as the sequence (Q17328 23-434 A275P/G276A) above, with P253A, A254G counted along it

N[C@@H](CCC(=O)O)C(=O)O [glutamate]
Hill [1]: 2.5 ± 0.2 | concentration at which rapid desensitization occurs [2]: greater than 100 mM | Imax (GluClβ AG-2′,-1′PA): 12–66 μA | EC50 (GluClβ A2′T): abolished glutamate-induced currents; also recorded: no response | EC50 (GluClβ L9′A): constitutively active | EC50 (GluClβ T10′A; glutamate): 13 ± 1 µM | Hill (GluClβ T10′A; glutamate): 2.8 ± 0.1 | Imax (GluClβ T10′A; glutamate): 2–28 μA | increase in receptor sensitivity (GluClβ T10′A; vs WT): 27 fold | EC50 [3]: 12 ± 1 µM | Hill [3]: 2.8 ± 0.3 | Imax [3]: 0.1–4 μA | EC50 [4]: 17000 ± 1000 µM | Hill [4]: 1.7 ± 0.1 | Imax [4]: 1–4 μA | EC50 [5]: 49000 ± 3000 µM | Hill [5]: 1.8 ± 0.1 | Imax [5]: 0.2–4 μA | EC50 [6]: 640 ± 10 µM | Hill [6]: 2.8 ± 0.1 | Imax [6]: 0.04–0.34 μA | EC50 [7]: 560 ± 10 µM | Hill [7]: 1.8 ± 0.1 | Imax [7]: 0.1–1.4 μA | EC50 (GluClβ T6′S, R59E): nonfunctional; also recorded: no response | EC50 (GluClβ T6′S, Q174A): 110 ± 10 µM | Hill (GluClβ T6′S, Q174A): 2.4 ± 0.2 | EC50 (GluClβ T6′S, Y156F): 6400 ± 400 µM | Hill (GluClβ T6′S, Y156F): 1.6 ± 0.1 | activation by glutamate (GluClα receptor): not activated
